Screening data (PubChem BioAssay)
TRPC6 act – mouse TRPC6 channel activation; 0.13% of 310,000 active; B-score at 10 µM; AID 2550; Q61143; HEK293-TRPC6 membrane potential dye fluorescence; stronger effect = higher value;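 active = B-score of the integrated fluorescence ratio above library mean plus 3 SD, and starting fluorescence ratio within library mean plus 5 SD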;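 note: higher score means more depolarization so channel activation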
Target sequence (Q61143 whole entry, looked up): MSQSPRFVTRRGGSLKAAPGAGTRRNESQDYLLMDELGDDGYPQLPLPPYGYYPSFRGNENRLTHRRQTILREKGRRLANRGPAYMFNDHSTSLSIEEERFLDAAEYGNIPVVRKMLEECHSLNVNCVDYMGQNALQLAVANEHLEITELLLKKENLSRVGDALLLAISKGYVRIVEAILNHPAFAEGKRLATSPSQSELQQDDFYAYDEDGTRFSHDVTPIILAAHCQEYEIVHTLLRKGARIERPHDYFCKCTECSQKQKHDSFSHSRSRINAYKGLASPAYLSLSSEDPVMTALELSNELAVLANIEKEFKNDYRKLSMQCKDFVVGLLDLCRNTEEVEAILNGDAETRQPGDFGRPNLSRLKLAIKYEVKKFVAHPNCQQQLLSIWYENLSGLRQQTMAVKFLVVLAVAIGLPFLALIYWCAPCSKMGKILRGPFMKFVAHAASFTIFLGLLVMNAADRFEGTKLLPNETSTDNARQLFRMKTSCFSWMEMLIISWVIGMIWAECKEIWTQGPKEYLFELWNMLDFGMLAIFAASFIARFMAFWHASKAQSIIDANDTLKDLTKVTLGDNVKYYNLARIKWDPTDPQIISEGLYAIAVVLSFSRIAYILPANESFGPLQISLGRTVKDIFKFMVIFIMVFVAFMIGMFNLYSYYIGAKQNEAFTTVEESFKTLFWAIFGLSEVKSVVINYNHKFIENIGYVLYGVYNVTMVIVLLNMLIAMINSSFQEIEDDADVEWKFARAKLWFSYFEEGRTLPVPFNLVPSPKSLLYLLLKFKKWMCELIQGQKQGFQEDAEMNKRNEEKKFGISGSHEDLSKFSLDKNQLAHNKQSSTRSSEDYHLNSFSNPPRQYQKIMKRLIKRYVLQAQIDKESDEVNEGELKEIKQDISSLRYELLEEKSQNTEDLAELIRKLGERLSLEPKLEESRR
TRPC4 potent – allosteric potentiators of mouse TRPC4 channel. B-score at 10 µM. 0.42% of 310,000 active. HEK293 TRPC4beta/mu-opioid, DAMGO EC20, Fluo-4 Ca2+ flux; stronger effect = higher value;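 active = B-score of calcium response area above 5 SD of library B-scores, with initial fluorescence ratio within 5 SD of library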;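 note: B-score of integrated fluorescence ratio over time as area under calcium response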
TRPC4 block – blocks the mouse TRPC4 cation channel; 0.39% of 300,000 active; Q9QUQ5; B-score at 10 µM; HEK293 TRPC4beta/mu-opioid, DAMGO-evoked Fluo4 calcium flux; stronger effect = lower value;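 active = B-score over 3 SD under the library average, no early fluorescence shift, positive overall ratio signal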
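Signal: kinetic Fluo4 fluorescence imaging of calcium influx. Material: stable TRPC4beta/mu-opioid receptor HEK293 cells. Probe or stimulus: DAMGO in two steps, submaximal then maximal.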
TRPC4 act – activators of mouse TRPC4 channel. B-score at 10 µM. 0.49% of 310,000 active. HEK293 TRPC4beta/mu-opioid, Fluo4 calcium fluorescence; stronger effect = higher value. AID 2237. Q9QUQ5;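 active = B-score above 5 SD of library B-scores, and initial fluorescence ratio not above library mean plus 5 SD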;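 note: positive B-score marks a calcium rise read as TRPC4 activation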
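Incubation: 45 min room-temperature Fluo4 loading, 110 s read / System: HEK293 cells stably co-expressing mouse TRPC4beta and mu-opioid receptor / Signal: Fluo4 fluorescence, kinetic / Control set: buffer (low) and maximal DAMGO (high) / Measure: integrated baseline-normalised fluorescence ratio, converted to per-well B score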
Kir21 inh – inhibitors of mouse Kir2.1 inward-rectifier potassium channel; P35561; HEK293-Kir2.1, FluxOR thallium flux fluorescence; stronger effect = lower value; B-score at 10 µM; 0.85% of 310,000 active;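 active = fluorescence ratio B-score at or below minus 3 SD of library scores, with starting-brightness B-score within 2 SD, cut at about -4.2 in these data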;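 note: channel flux triggered by added potassium and thallium sulfate stimulus; B-score of peak minus minimum fluorescence over baseline after thallium stimulus; more negative B-score means stronger Kir2.1 block with less thallium influx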
TRPC6 inhibitor – blocks the mouse TRPC6 cation channel. B-score at 10 µM. 1.1% of 310,000 active. AID 2553. HEK293-TRPC6, membrane potential dye, ACh-evoked depolarization; stronger effect = lower value. Q61143;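 active = B-score under library mean minus 3 SD, initial fluorescence not abnormally high, positive integrated signal ratio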;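 note: B-score derived from integrated fluorescence ratio over the kinetic read; more negative B-score means stronger inhibition of depolarization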
The depositor's hits bear a star; i = inactive. The list is not random: actives were taken first. Their share in the collection is about 2.9%.

SMILES	TRPC6 act	TRPC4 potent	TRPC4 block	TRPC4 act	Kir21 inh	TRPC6 inhibitor
COc1ccc(NC(=O)NN2CCN(C)CC2)cc1OC	i	i	i	i	0.41	i
CCOc1cc(/C=C2\C(=N)N3N=CSC3=NC2=O)ccc1OS(=O)(=O)c1ccccc1	i	i	-6*	i	-4.96*	i
Cc1cccc(NC(=S)N(CCCN2CCCC2)Cc2cccn2Cc2ccc(Cl)cc2)c1	i	i	i	i	-5.32*	i
O=C(CC(c1ccccc1)c1ccccc1)Nc1ccncc1	i	i	i	i	0.22	i
O=C(N/N=C/c1cc([N+](=O)[O-])cc(Br)c1O)C12CC3CCC(CC(C3)C1)C2	i	i	i	136*	0.82	i
CCOC(=O)C[C@H]1c2cc(F)ccc2S(=O)(=O)N1c1ccccc1	i	i	i	i	-5.03*	i
COc1ccc(OCCN2CCOCC2)cc1	i	i	i	i	-0.66	i
COCCNC(=O)c1c[nH]c2ccc(OC)cc2c1=O	i	i	i	i	-0.2	i
COc1cccc(-c2nn(-c3ccccc3)cc2CN(C)C(C)c2ccncn2)c1 (configuration not stated)	i	i	-6*	51*	-0.89	i
COc1ccc(/C=N/Nc2nc3ccccc3s2)cc1O	i	16*	i	i	-3.64	i
Cc1ccc2nc3c(cc(C(=O)NCCc4ccccc4)c(=N)n3CCN3CCOCC3)c(=O)n2c1	i	i	i	i	0.99	i
O=C(Nc1ccc2c(c1)OCO2)C1CC(=O)N(c2cccc(Cl)c2)C1 (configuration not stated)	i	i	i	i	-0.55	i
COc1ccc(/C=N/Nc2cc(C)nc3ccc(OC)cc23)c(OC)c1	i	i	i	i	-3.25	-5.39*
O=C(c1ccncc1)N1c2ccccc2Sc2ccccc21	i	26*	i	i	1.57	i
CN(C)c1ccc(C(=O)/C=C/c2cccnc2)cc1	i	i	i	i	-0.13	i
COc1cc(Br)cc(C2C3=C(CCCC3=O)N(c3ccc(F)cc3)C3=C2C(=O)CCC3)c1O	i	70*	i	i	0.03	i
COC(=O)c1cccc2c1-c1ccccc1/C2=N\NC(N)=O	i	i	i	i	0.15	i
CN1CCN(c2ccc(C(=O)c3ccc(F)cc3)cc2)CC1	i	i	i	i	-0.6	i
CCOC(=O)c1oc2ccc(OC)cc2c1NC(=O)CN1CCN(C)CC1	i	i	i	88*	-0.12	i
CCOC(=O)c1ccc(-n2c(CN3CCOCC3)nc3ccc([N+](=O)[O-])cc3c2=O)cc1	i	i	i	i	0	i
O=C(CN(C1CCCCC1)S(=O)(=O)c1ccccc1)NCc1ccco1	i	i	i	i	0.55	i
CCOC(=O)C1CCN(c2nc3ccccc3nc2C(C#N)C(=O)OCCOC)CC1 (configuration not stated)	i	i	-7*	i	1.11	i
CC1CN(c2nn3c(=O)c4ccccc4nc3c3ccccc23)CC(C)O1 (configuration not stated)	i	i	i	i	-0.23	i
COc1cccc(-n2nc(C#N)c(Cl)cc2=O)c1	i	i	i	i	-4.62*	i
Cc1ccsc1C(=O)N1CCN(c2ncc(C(F)(F)F)cc2Cl)CC1	i	i	i	i	1.41	i
SMILES	TRPC6 act	TRPC4 potent	TRPC4 block	TRPC4 act	Kir21 inh	TRPC6 inhibitor
OC(CN1CCN(Cc2ccccc2)CC1)Cn1c2ccccc2c2ccccc21 (configuration not stated)	i	i	i	i	-4.39*	i
COC(=O)c1ccc(/C=N/OCC(=O)NC2CCCC(C)C2C)cc1 (configuration not stated)	i	i	i	i	-1.82	i
OC(COc1ccc(F)cc1Cl)CN1CCC(Cc2ccccc2)CC1 (configuration not stated)	i	i	i	i	-3.35	i
CN1c2ccccc2C(C)(C)C12C=Nc1c(ccc3ccccc13)O2 (configuration not stated)	i	i	i	i	-1.96	i
NC(=O)COC(=O)c1cccnc1Nc1ccccc1F	i	i	i	i	0	i
Cc1cccc(OC(C)C(=O)N2CCCc3ccccc32)c1 (configuration not stated)	i	i	i	i	-5.2*	i
O=C(CCc1ccccc1)Nc1ccnn1C1CCN(C/C=C/c2ccccc2)CC1	i	i	-6*	i	-0.73	i
COc1cccc(NC(=O)CSc2nc3c(sc4ccccc43)c(=O)n2CCN(C)C)c1	i	i	i	i	-0.65	i
CCOc1ccccc1N1CCN(C(=O)CNC(=O)c2ccc(OC)c(OC)c2)CC1	i	i	i	i	2.09	i
N#Cc1c(NCCCO)nc(NCc2ccccc2)c2c1CCN(Cc1ccccc1)C2	i	i	i	i	-1.51	i
Cc1nn(C(C)C)c(C)c1CN1CCCC(C(=O)c2cccc(OC(C)C)c2)C1 (configuration not stated)	i	i	i	i	-1.31	-8.25*
O=C(NCCC1=CCCCC1)C1CCC(=O)N(Cc2ccc(Cl)cc2)C1 (configuration not stated)	i	i	i	i	0.08	i
CN(C)CC/C=C1/c2ccccc2Sc2c(O)cc(Cl)cc21	i	i	i	i	-1.85	i
CC1(C)C(=O)OC(C(=O)c2ccc(C(C)(C)C)cc2)C(C)(C)C1=O (configuration not stated)	i	13*	i	i	0.16	i
COc1ccc2c(N)c(C(=O)NN)[nH]c2c1	i	i	i	i	-0.52	i
COc1ccc2[nH]c(=O)c(CN(Cc3nnnn3Cc3ccco3)C3CCCCC3)cc2c1	i	i	i	i	-4.45*	i
CC1CC(C)C[N+](=C2C=C(N3CCCC3)CC(C)(C)C2)C1 (configuration not stated)	i	i	i	i	-5.82*	i
COc1ccc(Nc2c(-c3ccc(C)cc3)nc3cnccn23)cc1	i	i	i	i	-1.18	i
Cc1ccc(N2C(=O)C3C4C=CC(CNC(=S)Nc5cccc(Cl)c5)(O4)C3C2=O)cc1 (configuration not stated)	i	i	i	i	-1.21	i
O=C(/C=C/c1ccc2c(c1)OCO2)c1cccnc1	i	i	i	i	-5.23*	i
COc1cc2c(cc1OC)C(C)N(CCc1ccc(Cl)cc1)CC2 (configuration not stated)	i	i	-6*	i	-0.13	i
